The results in this text go back to the array DNA melting data of Ke et al. (doi:10.1101/2024.01.08.574731).

Data set [1] is described as follows: folding enthalpy; higher = less favourable; fluorescence melt of hairpins on a sequencing array, two-state fit. Particulars: sodium 0.088 M. In a few lines:
(§1)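 Bootstrapped two-state fits yielded melting temperature and folding enthalpy for library hairpins. Cy3 fluorescence, with annealed Cy3 and quencher oligos, was imaged on a sequenced MiSeq flow cell in 50 mM Na-HEPES pH 8.0, 25 mM NaCl in 2.5 °C steps up to 60 °C, and normalised to pre-quench Cy3 and to control constructs. Four replicates were combined by inverse variance, and fitted temperatures were raised by 9.35 °C to match UV melts.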

Data set [2] can be described thus: melting temperature; fluorescence melt of hairpins on a sequencing array, two-state fit, raised by 9.35 °C to match UV melts. Particulars: sodium 0.088 M. The method in brief:
as §1

As to GAGCACGAAAGTGAACTC ((((((....)))..))), the folding enthalpy in data set [1] is -20.2 kcal/mol. Besides, in data set [2], the Tm amounted to 42.9 °C.
The like results for GCTTTAGAAATAAAGC ((((((....)))))) were, in that order, -31.4 kcal/mol and 45.1 °C.
The corresponding values for GATTATGCGAAAGCAATC (((..(((....)))))) are -9.91 kcal/mol and 23.4 °C.
On to GGTTCTGGAAACAGAATC (.(((((....))))).), for which, in data set [1], the folding enthalpy was -34.2 kcal/mol. The Tm in data set [2] was found to be 45 °C.
The like results for GGACGCGAAAGCGTTTCC ((((((....)))..))) were, in that order, -9.28 kcal/mol and 36.4 °C.
As to GATCGACCTATCGATC ((((((....)))))), the folding enthalpy in data set [1] is -38.9 kcal/mol. Also, the Tm in data set [2] turned out to be 51 °C.
The like results for GCTATCGGAAACGACAGC (((.(((....))).))) were, in that order, -30.9 kcal/mol and 43.8 °C.
In the case of GCGGCAACCCGC ((((....)))), the folding enthalpy in data set [1] is -24.7 kcal/mol. Moreover, the Tm in data set [2] worked out at 51.9 °C.
GCCAATGGAAACATTGAC (.(((((....))))).): in data set [1], the folding enthalpy is -22.2 kcal/mol. The Tm in data set [2] came to 37.7 °C.
The like results for GCCCAGCGAAAGCTTAGC ((..(((....)))..)) were, in that order, -8.7 kcal/mol and 32.8 °C.
In the case of GATCTACTGTAGATC ((((((...)))))), the folding enthalpy in data set [1] is -36.8 kcal/mol. Further, the Tm in data set [2] was found to be 41.1 °C.
The like results for GGGATGTCGAAAGACCCC (((..(((....)))))) were, in that order, -18.8 kcal/mol and 44.9 °C.
The like results for GCTTCACGAAAGTGGAGC (((.(((....))).))) were, in that order, -43.7 kcal/mol and 58.3 °C.
Regarding GCTACGCGAAAGCAGAGC (((..((....))..))), the folding enthalpy in data set [1] is -18.7 kcal/mol. Besides, the Tm in data set [2] was 48.4 °C.
Regarding GAGGTCCGAAAGGAACTC (((.(((....))).))), the folding enthalpy in data set [1] is -40.6 kcal/mol. For the same sequence, the Tm in data set [2] amounted to 61.5 °C.
Consider CGCACGGAAACGTGGCG ((((((....))).))), for which the folding enthalpy in data set [1] is -25.9 kcal/mol. Further, in data set [2], the Tm was 54.2 °C.
The corresponding values for GATCGAGCTGTCGATC ((((((....)))))) are -38.6 kcal/mol and 51.3 °C.
The like results for GCCTACCGAAAGGTGGGC (((.(((....))).))) were, in that order, -38.6 kcal/mol and 69.1 °C.
The like results for GTGATGGGAAACTATCGC (.(((.(....).))).) were, in that order, -23.4 kcal/mol and 35.2 °C.
On to GGTCACGAAAGTGACACC ((((((....)))..))), for which the folding enthalpy in data set [1] was -7.64 kcal/mol. In data set [2], the Tm was 52 °C.
The corresponding values for GCGGATCGAAAGATCGC (((.(((....)))))) are -25.6 kcal/mol and 58.1 °C.
The like results for GATCCGCGGCCGGATC ((((((....)))))) were, in that order, -38.4 kcal/mol and 56 °C.
The like results for GTTAACCGAAAGGTAAC (((.(((....)))))) were, in that order, -18.8 kcal/mol and 40.8 °C.
Take CGAGCGGAAACGCGATCG ((((((....)))..))): the folding enthalpy in data set [1] is -12.1 kcal/mol. In addition, the Tm in data set [2] amounted to 47 °C.
The corresponding values for GGGTTCGGAAACAAACCC (((((.(....).))))) are -29.8 kcal/mol and 43 °C.
The like results for GGCGTTCGAAAGAATGCC (((.(((....))).))) were, in that order, -56.5 kcal/mol and 62.8 °C.
The corresponding values for GAACAAGGAAACTTGTCC (.(((((....))))).) are -15.4 kcal/mol and 31.3 °C.
In the case of GATGACGAAAGTCGATC ((((((....))).))), the folding enthalpy in data set [1] is -18.8 kcal/mol. In data set [2], the Tm stood at 45.2 °C.
The corresponding values for GTTGGCGAAAGCCGAAAC ((((((....)))..))) are -8.56 kcal/mol and 38.2 °C.
The corresponding values for GCTGACGAAAGTCCTAGC ((((((....)))..))) are -17 kcal/mol and 34.3 °C.
The like results for GATCTCTTAGAGATC ((((((...)))))) were, in that order, -38.9 kcal/mol and 53.1 °C.
Regarding GCACTCGGAAACAAGTGC (((((.(....).))))), the folding enthalpy in data set [1] was -29.3 kcal/mol. Also, the Tm in data set [2] was 46.3 °C.
The like results for GAGTCCGAAAGGAGGCTC ((((((....)))..))) were, in that order, -20.7 kcal/mol and 47.4 °C.
As to GAGGCCGAAAGGCAGCTC ((((((....)))..))), the folding enthalpy in data set [1] was -13.7 kcal/mol. In addition, the Tm in data set [2] is 50.6 °C.
In the case of GAGTAGGGAAACCTATTC ((.((((....)))).)), the folding enthalpy in data set [1] is -25.5 kcal/mol. In addition, in data set [2], the Tm is 32.5 °C.
The like results for GAATTCGGAAACGAATTC (((((((....))))))) were, in that order, -35 kcal/mol and 58.6 °C.
On to CGGAGCCGGAAACGGCCG (((..(((....)))))), for which the folding enthalpy in data set [1] is -11.2 kcal/mol. Further, the Tm in data set [2] came to 46.6 °C.
The corresponding values for GCTCTGCCGAAAGGCAGC (((..(((....)))))) are -6.01 kcal/mol and 40 °C.
The like results for GAACGAGGAAACTCGCTC ((.((((....)))).)) were, in that order, -20.5 kcal/mol and 38.9 °C.
For the sequence GCTAACGGAAACATTAGC (((((.(....).))))), in data set [1], the folding enthalpy is -23.1 kcal/mol. For the same sequence, the Tm in data set [2] stood at 32.9 °C.
In the case of GTGACGGAAACGTCAC ((((((....)))))), the folding enthalpy in data set [1] is -32.9 kcal/mol. The Tm in data set [2] came to 68.7 °C.
The like results for GATCCCTAAAGGGATC ((((((....)))))) were, in that order, -36.5 kcal/mol and 60.6 °C.
Consider GATCACCAAGTGATC ((((((...)))))), for which the folding enthalpy in data set [1] is -36.8 kcal/mol. Moreover, the Tm in data set [2] was determined as 52.5 °C.
GTCGCCGAAAGGCACGAC ((((((....)))..))): the folding enthalpy in data set [1] was -15.6 kcal/mol. Also, the Tm in data set [2] amounted to 48.4 °C.
In the case of GATGTGGGAAACCACGTC ((.((((....)))).)), the folding enthalpy in data set [1] is -26.5 kcal/mol. For the same sequence, the Tm in data set [2] came to 51 °C.
The like results for GCTTTGCGAAAGCAAGC (((.(((....)))))) were, in that order, -15.2 kcal/mol and 53.2 °C.
The corresponding values for GAGTCAGGAAACTGGCTC (((.(((....))).))) are -43.1 kcal/mol and 54.1 °C.
The like results for GATCGGACCCCGATC ((((((...)))))) were, in that order, -39.4 kcal/mol and 54.1 °C.
In the case of GGGGCGGGAAACCACCCC ((((.((....)).)))), the folding enthalpy in data set [1] is -52 kcal/mol. For the same sequence, in data set [2], the Tm is 55 °C.
The like results for GTGGTCGAAAGACTGCAC ((((((....)))..))) were, in that order, -14.7 kcal/mol and 40.8 °C.
The corresponding values for GCTGGACGAAAGTCTAGC (((.(((....))).))) are -39.1 kcal/mol and 62.4 °C.
The corresponding values for GTAACTCGAAAGAGATAC (((.(((....))).))) are -27.6 kcal/mol and 42 °C.
For GGAGGCGGAAACGCTTCC (((.(((....))).))), the folding enthalpy in data set [1] is -36.9 kcal/mol. In addition, the Tm in data set [2] was found to be 55.2 °C.
The corresponding values for GATCCTTATGAGGATC ((((((....)))))) are -37.1 kcal/mol and 53.3 °C.
The corresponding values for GGTTAACGAAAGTTCACC (((.(((....))).))) are -31.3 kcal/mol and 43 °C.
